Screens deposited in PubChem by several laboratories.
The sample as a whole holds a higher share of hits than the screen did.
Lmaj promast = Leishmania major promastigote growth inhibition, primary screen | Leishmania major promastigotes, resazurin fluorescence viability | inhibition, % at 10 µM | 200,000 compounds, 9% hits | AID 1063, 2008;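 note: promastigotes grown with compound for 44 hours at 28 °C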
Diaphorase act = compounds boosting diaphorase resazurin reduction – biochemical, uHTS, resorufin fluorescence, counter-screen for diaphorase-coupled primary assays, primary screen | 190,000 compounds, 0.005% hits | Diaphorase/resazurin coupled assay, 16 min; stronger effect = higher value; 1 = vehicle wells, 0 = NADH-free wells | AID 1229, 2008 | activation factor at 20 µM;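 active = diaphorase activity raised at least twofold by the compound at 20 µM; inactive = activation factor below 2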
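Measured by – red resorufin fluorescence at 544/590 nm excitation/emission · Test system – Clostridium kluyveri diaphorase, purified enzyme · Incubation – reaction time 16 min, room temperature · Buffer or medium – 50 mM HEPES pH 7.4 with 4.542 mM MgCl2, 0.005% Tween 20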
G6PDH CS = L. mesenteroides G6PDH inhibitors, counter-screen for G6PDH-coupled screening assays, biochemical, Leuconostoc mesenteroides enzyme; inhibition, % at 5 µM; 200,000 compounds, 0.12% hits; Purified L. mesenteroides G6PDH, diaphorase/resazurin coupled fluorescence, 45 min; glucose-6-phosphate dehydrogenase [Leuconostoc mesenteroides]
Diaphorase inh = diaphorase inhibitors and chemical oxidizers, primary screen, counter-screen for diaphorase-coupled primary assays, biochemical, uHTS, resorufin fluorescence; diaphorase resazurin-to-resorufin fluorescence, NADH, 16 min; bacterial (C. kluyveri) enzyme, not human; inhibition, % at 20 µM; 190,000 compounds, 0.69% hits;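 active = primary screen inhibition at 20 µM above a set limit, cut at about 50% in these data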;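 note: plate controls were DMSO with full reaction for no effect and wells lacking NADH for full effect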
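Detection: fluorescence of resorufin formed from resazurin, Ex 544/Em 590 nm; test system: Clostridium kluyveri diaphorase enzyme; amount: 0.14 U/mL diaphorase, enzyme working solution; times: 16-min room-temperature incubation before reading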
Redox H2O2 prof = compounds producing H2O2 with reducing agent – biochemical, NIH compound library profiling, artefact control for MLSCN library redox annotation, primary screen | 200,000 compounds, 0.03% hits | DTT-dependent redox cycling H2O2, phenol red/HRP absorbance; 100% = 100 µM peroxide control, 0% = buffer | AID 878, 2007 | activation, % at 10 µM;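 active = activation of at least 50% relative to the plate's high and low controls in the primary single-dose screen; inactive = activation below 50%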;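 note: compound incubated with DTT at 0.8 mM final as the reducing agent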
PfGluPho inh = PfG6PD enzyme inhibitors, primary screen, biochemical, fluorescence intensity, uHTS | 350,000 compounds, 0.78% hits | inhibition, % at 20 µM | glucose-6-phosphate dehydrogenase-6-phosphogluconolactonase (Plasmodium falciparum 3D7) | PfGluPho enzyme, NADPH resazurin-diaphorase fluorescence | AID 504690, 2011;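 active = inhibition reaching at least a set limit at 20 µM in the primary screen, cut at about 59% in these data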;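 note: 0% = DMSO wells with substrate and 100% = DMSO wells lacking glucose-6-phosphate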
* = called active by the depositor; / = no result given. Cut-off read from the data, not from the text of the source, unless noted: active = inhibition above about 50%; inactive = the rest.

SMILES | Lmaj promast | Diaphorase act | G6PDH CS | Diaphorase inh | Redox H2O2 prof | PfGluPho inh
O=C(N=Nc1c(O)[nH]c2ccc(Cl)cc12)c1cc(-c2cccs2)nc2ccccc12 | 52.1* | 1 | 11.6 | 4.2 | / | -18.1
Cc1nonc1C(=O)N/N=C/c1ccc(O)cc1O | 97.8* | / | -7.6 | / | 0.5 | -29.3
CCSc1nnc(NC(=O)CCN2C(=O)C3CCCCC3C2=O)s1 (centres undefined) | / | / | / | / | / | -7.9
CCc1ccc(-c2cc(C(F)(F)F)n3nc(C(=O)Nc4cnn(Cc5ccc(C)cc5)c4)cc3n2)s1 | 4.3 | 0.9 | 2.6 | 7.5 | 0.4 | -3.0
CCC1CCCCN1S(=O)(=O)c1ccc(NC(=O)c2nc(S(C)(=O)=O)ncc2Cl)cc1 (centres undefined) | / | / | / | / | / | 25.0
CCOC(=O)C1(CCc2ccccc2)CCN(C(=O)[C@@H]2C[C@@H](C)NC(=S)N2)CC1 | -3.0 | 0.9 | -1.2 | 12.3 | -0.4 | -7.4
Cc1ccc(S(=O)(=O)CCC(=O)OCC(=O)NCc2ccc(Cl)cc2)cc1 | -5.6 | 0.9 | 0.2 | 12.8 | -0.5 | -12.8
CC1CCN(c2nc(/C=C/c3ccccc3)nc3ccccc23)CC1 | 63.1* | 0.8 | -24.3 | 22.0 | 0.4 | 9.2
Cc1cc(NC(=S)N(CCN2CCCCC2)Cc2ccco2)ccc1Cl | 32.6 | 1.1 | 4.8 | -10.5 | -2.6 | 10.6
Cc1ccc(NC(=S)N(CCCN2CCCC2)Cc2cccn2Cc2ccc(Cl)cc2)cc1C | 100.5* | 1.2 | 2.7 | -16.2 | -0.8 | -11.7
CCSc1nnc(NC(=O)C2CCN(S(=O)(=O)c3ccccc3C(F)(F)F)CC2)s1 | 55.1* | 0.9 | -21.6 | 13.9 | 0.2 | -8.2
CN(Cc1nc(-c2cccs2)no1)CC1(N2CCOCC2)CCCCC1 | 1.4 | 0.3 | 12.7 | 73.7* | 0.0 | 6.2
COc1ccc(CNC(=O)C(c2ccccc2F)N(C(=O)c2csnn2)C2CC2)cc1 (centres undefined) | / | / | / | / | / | 9.5
COc1ccccc1OCCCCCNCCO | -0.1 | 1 | 9.0 | 4.9 | -0.4 | -4.0
O=c1c(Cl)c(N2CCN(c3ccc(F)cc3)CC2)cnn1C12CC3CC(CC(C3)C1)C2 | 62.5* | 0.8 | 9.5 | 19.5 | -0.2 | -4.8
NC1=Nc2cccc3cccc1c23 | 52.2* | 0.9 | 14.8 | 12.6 | -0.8 | 31.7
CCN(CC)Cc1cc(NC2=NS(=O)(=O)c3ccccc32)ccc1OC(=O)c1ccccc1 | 98.5* | 0.9 | -9.4 | 11.4 | -0.2 | 23.9
Cc1cc(/C=N/NC(N)=S)c(C)n1-c1ccc(Cl)cc1 | 89.0* | 0.9 | -1.1 | 5.1 | -0.1 | 32.7
COc1ccc2c(c1)-c1c(ssc1=S)C(C)(C)N2S(=O)(=O)c1ccc(C)cc1 | 91.8* | 0.8 | -1.0 | 23.6 | -0.1 | 3.5
COc1ccc(-c2cc(C(F)(F)F)nc(N3CCCCC3)n2)cc1OC | 14.3 | 0.8 | -3.1 | 22.6 | -3.4 | 24.7
CC1=NN(c2ccc(Cl)c(C(=O)O)c2)C(=O)C1 | -3.1 | 0.9 | -0.4 | 9.8 | 0.1 | -4.4
CCOC(=O)N1CCN(CC(O)COc2ccc(CC)cc2)CC1 (centres undefined) | / | / | / | / | / | 6.0
CCc1cc2c(=O)n(-c3ccccc3)c(SCC(N)=O)nc2s1 | / | / | / | / | / | -5.3
O=C(NCCc1ccccc1)C1CC(=O)N(CCc2ccccc2)C1 (centres undefined) | / | / | / | / | / | -11.4
O=C(NC(NC1CCS(=O)(=O)C1)C(=O)c1cccs1)c1ccccc1 (centres undefined) | -4.6 | 0.8 | -4.3 | 16.1 | -3.0 | -9.8
SMILES | Lmaj promast | Diaphorase act | G6PDH CS | Diaphorase inh | Redox H2O2 prof | PfGluPho inh
COc1cccc(/C=C/C(=O)OCC(=O)Nc2ccc3c(c2)OCCO3)c1 | / | / | / | / | / | 10.4
O=C(NC1CCN(Cc2ccc(Cl)c(Cl)c2)CC1)c1ccccc1 | / | / | / | / | / | 28.1
CCNC(=S)N(Cc1cccs1)Cc1cc2cc(OCC)ccc2[nH]c1=O | 96.2* | 0.8 | -19.3 | 22.2 | -0.5 | 8.4
Cc1ccc(NCCC#N)cc1C | 50.1* | 0.9 | 4.2 | 6.8 | 0.1 | -12.7
COc1ccc(OC)c(C2C(C(C)=O)=C(O)C(=O)N2Cc2cccnc2)c1 (centres undefined) | -3.8 | 0.9 | 4.2 | 8.0 | -0.4 | 1.1
CC(NC(=O)c1ccccc1)C(=O)N/N=C/c1cccc([N+](=O)[O-])c1 (centres undefined) | 5.3 | 0.9 | 0.0 | 14.9 | -0.3 | 4.8
CCCCn1c(N)c(N(CC)C(=O)CSCC(=O)Nc2ccc(OC)cc2)c(=O)[nH]c1=O | / | / | / | / | / | -7.4
